Assay outcomes as filed in PubChem BioAssay.
PKA-R1A activ – activates the PKA-R1A holoenzyme complex. PKA-R1A dissociation, Cy5-IP20 fluorescence polarization; scaled: DMSO 0%, 113 µM cGMP 100%. activation, % at 11.4 µM. actives 0.083% (n = 340,000). AID 504707;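 active = percent activation above the mean of all tested compounds plus 3 SD, cut at about 19% in these data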;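 also: higher means more PKAc released from R1A so a rise in polarization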
NR2E3 ag-1 – agonists of human NR2E3 nuclear receptor; Q9Y5X4; CHO-S Gal4-NCOR/VP16-NR2E3 two-hybrid, luciferase; inhibition of corepressor binding, % at 3.98 µM; actives 0.35% (n = 360,000);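 active = inhibition above the mean of all tested compounds plus 3 SD, cut at about 70% in these data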;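 also: higher means lower luciferase signal from less NR2E3 corepressor binding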
Target sequence (Q9Y5X4 whole entry, looked up, the tested form may be a part): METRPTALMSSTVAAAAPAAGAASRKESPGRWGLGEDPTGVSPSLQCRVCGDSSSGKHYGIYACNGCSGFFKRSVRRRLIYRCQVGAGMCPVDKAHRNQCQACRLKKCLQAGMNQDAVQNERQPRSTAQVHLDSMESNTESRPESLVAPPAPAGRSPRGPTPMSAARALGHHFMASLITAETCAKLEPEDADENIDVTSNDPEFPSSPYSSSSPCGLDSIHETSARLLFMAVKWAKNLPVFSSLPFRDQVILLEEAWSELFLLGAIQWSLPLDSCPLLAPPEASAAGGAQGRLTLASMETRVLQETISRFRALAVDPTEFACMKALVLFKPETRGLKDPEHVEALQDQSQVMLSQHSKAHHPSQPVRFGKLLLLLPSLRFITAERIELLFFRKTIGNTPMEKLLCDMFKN
Rev-erbA mod – Rev-erb alpha (human) modulation | actives 0.79% (n = 370,000) | activity, % at 10 µM | Rev-erbα–FITC-DNA binding, fluorescence polarization, 90 min | P20393;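 active = activity above about 14%, limit read from the data; passing the limit was not always enough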
NR2E3 ag-2 – NR2E3 (human) agonism | GST-NR2E3/biotin-RetCOR TR-FRET, 1536-well | inhibition of corepressor binding, % at 4.78 µM | actives 0.12% (n = 320,000);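 active = percent inhibition above the cutoff of mean plus 3 SD of all tested compounds, set per screening campaign, cut at about 20% in these data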
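Material: NR2E3–RetCOR corepressor complex | Quantity: 1.35 nM GST-tagged NR2E3 final | Schedule: 5 h at 4 °C | Replication: Singlicate compound wells | Reagent: RetCOR corepressor, biotinylated, 7 nM | Controls: Biotin wells as high control, 0.6% DMSO wells as low control | Signal: TR-FRET, Eu(K)-anti-GST donor, streptavidin-D2 acceptor, ex 340, em 617/671 nm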
PKA-R2B activ – PKA-R2B complex activation; P22694+P31323; PKA-R2B holoenzyme dissociation, Cy5-IP20 fluorescence polarization; R2B truncated from residue 108, S112A mutant; 0% DMSO only, 100% 113 µM cGMP; activation, % at 11.4 µM; actives 0.079% (n = 340,000);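 active = activation above a cutoff set at the mean over all compounds plus 3 SD, cut at about 18% in these data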;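 also: higher means more holoenzyme dissociation and a rise in polarization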
PG9 binder – PG9 antibody binding by small molecule; TR-FRET gp120-PG9 antibody binding; inhibition, % at 6.7 µM; actives 0.43% (n = 360,000); in the data active = inhibition above about 8.5%
Rev-erbA confirm – confirmation of modulators of human Rev-erb alpha DNA binding; shares compounds with Rev-erbA mod; Rev-erb alpha FITC-DNA binding, fluorescence polarization, 90 min; activation, % at 25 µM; actives 61% (n = 3,000); AID 1259319;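 active = activation at or above a set limit, or at least 3 SD above the negative control mean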
RORg DNA counter – RORgamma DNA-binding activity, dose-response counter-screen; shares compounds with Rev-erbA mod; purified RORgamma protein-FITC-DNA binding, fluorescence polarization; IC50, µM; actives 8% (n = 910);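 active = Compounds whose fitted half-maximal concentration for disrupting protein-DNA binding is below 10 micromolar; the record names Rev-erb in its text, so the target is in doubt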
Hits are given with their value; n = inactive; x = not tested or not shown. This is a sample that favours compounds with a hit; in the whole collection about 1.6% have one here.

SMILES	PKA-R1A activ	NR2E3 ag-1	Rev-erbA mod	NR2E3 ag-2	PKA-R2B activ	PG9 binder	Rev-erbA confirm	others
CC(=O)c1ccc(NC(=O)c2cccc(S(=O)(=O)N3CCN(C)CC3)c2)cc1	n	n	n	n	n	n	x
CCCN(CCC)S(=O)(=O)c1ccc(C(=O)Nc2nc(-c3ccccc3)c(C(=O)OCC)s2)cc1	n	n	33	n	n	n	n
CCOC(=O)CC[C@H]1CC[C@]2(CCCN(S(=O)(=O)C3CCCCC3)C2)O1	x	x	n	x	x	x	x
COc1ccc(/C=C2\CC3(OC(=O)c4cccc(F)c4)CCCN2C3)cc1 (configuration not stated)	x	x	n	x	x	x	x
COc1ccc(C)cc1NC(=O)c1sc2ncn(CC(=O)N3CCCCC3)c(=O)c2c1C	n	n	29	n	n	n	24
CCOc1cc2[nH]c(=S)n(CCC(=O)N3CCc4ccccc4C3)c(=O)c2cc1OCC	n	n	59	n	n	n	62	RORg DNA counter=n
COc1ccccc1-n1c(=O)c(C#N)c(-c2ccc([N+](=O)[O-])cc2)c2cc(C(=O)c3cc(F)ccc3O)cnc21	n	n	n	n	n	n	x
CCCCn1c(=O)[nH]c(=O)c2c1nc(-c1cc(Cl)c(OC)c(OC)c1)n2C	n	n	15	n	n	n	n
N#C/C(=C\c1ccc(-c2ccc(C(=O)O)cc2)o1)c1nc2ccccc2[nH]1	n	n	41.9	x	n	n	27.2
CC1CCC2(CC1)CCN(CCCOC(=O)Nc1cccc(C(F)(F)F)c1)C2=O (configuration not stated)	x	x	n	x	x	x	x
Cc1cc(N(C)C(=O)c2ccc3c(c2)S(=O)(=O)c2cc(Cl)ccc2C3=O)c(C(F)(F)F)o1	n	n	20	x	n	n	20
CCOc1ccccc1/C=C(\C#N)C(=O)NC1CC1	x	n	n	n	x	n	x
O=C1OC(c2ccccc2)(c2ccccc2)c2ccsc21	n	n	23	x	n	n	20
O=[N+]([O-])c1ccc(N/N=C/c2sc(N3CCOCC3)nc2-c2ccccc2)c(S(=O)(=O)Nc2ccccc2Cl)c1	n	n	24	x	n	n	n
Cc1ccc(S(=O)(=O)N2[C@@H](c3ccc(C(C)(C)C)cc3)C(C(=O)O)=CC[C@H]2c2ccc(Cl)c(Cl)c2)cc1	n	n	n	x	n	n	x
O=C(Nc1cccc(C(F)(F)F)c1)OCCCN1CCC2(CCC(c3ccccc3)CC2)C1=O (configuration not stated)	x	x	n	x	x	x	x
O=C(NCCOc1ccccc1)C1Nc2ccc(C(F)(F)F)cc2C2c3ccccc3CC12 (configuration not stated)	n	n	n	n	n	n	x
COC(=O)c1cccc(Cn2ccc3ccc(-c4ccc5ccn(C(=O)c6ccccc6OC)c5c4)cc32)c1	x	x	34	x	x	x	58	RORg DNA counter=n
CCCCN1C(=O)/C(=C/C=C2\Oc3ccccc3N2CC)SC1=S	n	n	15	x	n	n	62	RORg DNA counter=n
CCCCn1c(SCC(=O)Nc2ccc(NC(C)=O)cc2)nc2ccccc2c1=O	n	n	n	n	n	n	x
CC(C)N1C(=O)S/C(=C/c2ccc(Sc3nc4ccccc4[nH]3)o2)C1=O	n	n	n	n	n	n	x
O=C(Nc1ccccc1F)c1cccc(C(=O)Nc2ccccc2F)c1	n	n	41	n	n	n	n
O=C(Nc1cccc(NC(=O)c2cccc(F)c2)n1)c1cccc(F)c1	n	n	n	n	n	n	x
COc1ccc(OC)c(/C=C/c2ccc3cccc(O)c3n2)c1	n	n	n	n	n	n	x
Cc1ccc2[nH]c(=O)c3cc(C(=O)N(C)C4CCCCC4)sc3c2c1	n	n	21	n	n	n	n
CCOC(=O)COc1c(Cl)cc(C2NC(=S)NC(c3ccccc3)=C2C(C)=O)cc1OCC (configuration not stated)	n	n	34	n	n	n	31	RORg DNA counter=n
Cc1ccc(N(Cc2cc3ccc(C)cc3[nH]c2=O)S(=O)(=O)c2ccccc2)c(C)c1	n	n	15	n	n	n	n
CC1(C)CC(=O)C2=C(C1)NC(SCC(=O)Nc1ccccc1)=C(C#N)C21CCCCC1	n	n	n	n	n	n	x
COc1ccc(C=Cc2ccc3ccccc3n2)c(OC)c1	n	n	20.1	x	n	n	n
